Data: ChEMBL document CHEMBL1275519, “In vivo pharmacodynamics of ceftobiprole against multiple bacterial pathogens in murine thigh and lung infection models” (Antimicrob Agents Chemother, 2008)
≈ marks a conversion by molar mass, not a printed value.

How the values were obtained:
[1] = T>MIC in methicillin-resistant Staphylococcus aureus 22115 infected CD1 neutropenic mouse at static dose of 16.9 mg/kg, sc administered every 6 hrs; format: functional; conditions: route subcutaneous
[2] = T>MIC in Enterobacter cloacae 4567 infected CD1 neutropenic mouse at static dose of 3.28 mg/kg, sc administered every 3 hrs; format: functional; conditions: route subcutaneous
Outline: (§1)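 Neutropenic mice (cyclophosphamide i.p. 150 and 100 mg/kg, 4 and 1 days pre-infection) given 0.1 ml thigh inoculum (1:10 dilution of 10^8 CFU/ml), then treated from 2 h post-infection for 24 h with s.c. ceftobiprole medocaril (0.010–160 mg/kg) at varied intervals. Thigh CFU plated from homogenates. Static dose came from a sigmoid Hill model, and T>MIC was estimated from mouse PK and MIC.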

[3] = Half life in CD1 neutropenic mouse with bacterial infection in thigh at 10 mg/kg, sc; conditions: in vivo
[4] = T>MIC in Klebsiella pneumoniae infected CD1 neutropenic mouse at static dose of 6.61 mg/kg, sc administered every 6 hrs; format: functional; conditions: route subcutaneous; outline: as §1
[5] = T>MIC in Staphylococcus aureus ATCC 22923 infected CD1 neutropenic mouse at static dose of 2.03 mg/kg, sc administered every 6 hrs; format: functional; conditions: route subcutaneous; outline: as §1
Pseudomonas aeruginosa = test: Antimicrobial activity against Pseudomonas aeruginosa ATCC 27853 by broth dilution method; format: functional
Outline: (§2)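 Ceftobiprole MIC by broth microdilution per Clinical and Laboratory Standards Institute (formerly NCCLS) methods, using ceftobiprole standard powder.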

[6] = T>MIC in Staphylococcus aureus […] infected CD1 neutropenic mouse at 2-log kill dose of 10.3 mg/kg, sc administered every 6 hrs; format: functional; conditions: route subcutaneous
[7] = Cmax in CD1 neutropenic mouse with bacterial infection in thigh at 40 mg/kg, sc; format: ADME, organism-based; parameters: dose 40 mg/kg, route subcutaneous; conditions: in vivo
Outline: (§3)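 Neutropenic thigh-infected mice (cyclophosphamide i.p. 150 mg/kg day −4, 100 mg/kg day −1) given single s.c. ceftobiprole medocaril doses; two groups of three mice per dose bled retro-orbitally at 0.5–6 h, each animal 3–4 times. Total serum drug measured by agar diffusion bioassay with E. coli NIH-J (linear 0.25–256 μg/ml). Cmax, t1/2 and AUC from one-compartment model.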

[8] = T>MIC in methicillin-resistant Staphylococcus aureus 11888 infected CD1 neutropenic mouse at 2-log kill dose of 40.2 mg/kg, sc administered every 6 hrs; format: functional; conditions: route subcutaneous
[9] = T>MIC in Streptococcus pneumoniae CDC 1293 infected CD1 neutropenic mouse at static dose of 2.72 mg/kg, sc administered every 6 hrs; format: functional; conditions: route subcutaneous; outline: as §1
[10] = T>MIC in Staphylococcus aureus ATCC Smith infected CD1 neutropenic mouse at static dose of 4.21 mg/kg, sc administered every 6 hrs; format: functional; conditions: route subcutaneous; outline: as §1
[11] = T>MIC in methicillin-resistant Staphylococcus aureus 22115 infected CD1 neutropenic mouse at 2-log kill dose of 34.4 mg/kg, sc administered every 6 hrs; format: functional; conditions: route subcutaneous
[12] = T>MIC in Streptococcus pneumoniae CDC 1329 infected CD1 neutropenic mouse at 2-log kill dose of 5.51 mg/kg, sc administered every 6 hrs; format: functional; conditions: route subcutaneous
[13] = T>MIC in Streptococcus pneumoniae MNO-418 infected CD1 neutropenic mouse at 2-log kill dose of 0.624 mg/kg, sc administered every 6 hrs; format: functional; conditions: route subcutaneous
[14] = T>MIC in Streptococcus pneumoniae CDC 1293 infected CD1 neutropenic mouse at 2-log kill dose of 3.55 mg/kg, sc administered every 6 hrs; format: functional; conditions: route subcutaneous
Enterobacter cloacae = test: Antimicrobial activity against Enterobacter cloacae 4567 by broth dilution method; format: functional
Outline: (§4)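 Ceftobiprole MIC determined by CLSI (NCCLS) broth microdilution.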

[15] = T>MIC in Escherichia coli ATCC 25922 infected CD1 neutropenic mouse at static dose of 8.25 mg/kg, sc administered every 6 hrs; format: functional; conditions: route subcutaneous; outline: as §1
Staphylococcus aureus [16] = test: Antimicrobial activity against Staphylococcus aureus ATCC 33591 by broth dilution method; format: functional; outline: as §2
[17] = T>MIC in Staphylococcus aureus ATCC 29213 infected CD1 neutropenic mouse at static dose of 3.78 mg/kg, sc administered every 6 hrs; format: functional; conditions: route subcutaneous; outline: as §1
[18] = T>MIC in methicillin-resistant Staphylococcus aureus 12248 infected CD1 neutropenic mouse at static dose of 29.2 mg/kg, sc administered every 6 hrs; format: functional; conditions: route subcutaneous
[19] = T>MIC in Enterobacter cloacae 2249 infected CD1 neutropenic mouse at 2-log kill dose of 155 mg/kg, sc administered every 3 hrs; format: functional; conditions: route subcutaneous
Staphylococcus aureus [20] = test: Antimicrobial activity against methicillin-resistant Staphylococcus aureus 11888 by broth dilution method; format: functional; outline: as §2
[21] = T>MIC in methicillin-resistant Staphylococcus aureus WIS-1 infected CD1 neutropenic mouse at 2-log kill dose of 53.9 mg/kg, sc administered every 6 hrs; format: functional; conditions: route subcutaneous
[22] = T>MIC in Pseudomonas aeruginosa ATCC 27853 infected CD1 neutropenic mouse at static dose of 25.2 mg/kg, sc administered every 3 hrs; format: functional; conditions: route subcutaneous; outline: as §1
Staphylococcus aureus [23] = test: Antimicrobial activity against Staphylococcus aureus ATCC Smith by broth dilution method; format: functional; outline: as §2
[24] = T>MIC in methicillin-resistant Staphylococcus aureus 12248 infected CD1 neutropenic mouse at 2-log kill dose of 50.5 mg/kg, sc administered every 6 hrs; format: functional; conditions: route subcutaneous
Escherichia coli = test: Antimicrobial activity against Escherichia coli ATCC 25922 by broth dilution method; format: functional; outline: as §4
[25] = Half life in CD1 neutropenic mouse with bacterial infection in thigh at 160 mg/kg, sc; format: ADME, organism-based; parameters: dose 160 mg/kg, route subcutaneous; conditions: in vivo; outline: as §3
Streptococcus pneumoniae [26] = test: Antimicrobial activity against Streptococcus pneumoniae CDC 673 by broth dilution method; format: functional; outline: as §2
Staphylococcus aureus [27] = test: Antimicrobial activity against methicillin-resistant Staphylococcus aureus 22115 by broth dilution method; format: functional; outline: as §2
Streptococcus pneumoniae [28] = test: Antimicrobial activity against Streptococcus pneumoniae CDC 1293 by broth dilution method; format: functional; outline: as §4
[29] = T>MIC in Streptococcus pneumoniae ATCC 10813 infected CD1 neutropenic mouse at 2-log kill dose of 0.552 mg/kg, sc administered every 6 hrs; format: functional; conditions: route subcutaneous
Staphylococcus aureus [30] = test: Antimicrobial activity against Staphylococcus aureus ATCC 22923 by broth dilution method; format: functional; outline: as §2

## Nc1nc(/C(=N/O)C(=O)N[C@@H]2C(=O)N3C(C(=O)O)=C(/C=C4\CCN([C@@H]5CCNC5)C4=O)CS[C@H]23)ns1 [CEFTOBIPROLE]
[1]
  fT>MIC: 25.4%
[2]
  fT>MIC: 35.6%
[3]
  half-life: 19 min
[4]
  fT>MIC: 41.2%
[5]
  fT>MIC: 14.1%
Pseudomonas aeruginosa
  MIC: 2 µg/mL (≈ 3.74 µM)
[6]
  fT>MIC: 26.5%
[7]
  Cmax: 31200 ng/mL
[8]
  fT>MIC: 27.4%
[9]
  fT>MIC: 16.3%
[10]
  fT>MIC: 19.6%
[11]
  fT>MIC: 29.6%
[12]
  fT>MIC: 27%
[13]
  fT>MIC: 31.8%
[14]
  fT>MIC: 18.4%
Enterobacter cloacae
  MIC: 0.5 µg/mL (≈ 0.935 µM)
[15]
  fT>MIC: 41.9%
Staphylococcus aureus [16]
  MIC: 1 µg/mL (≈ 1.87 µM)
[17]
  fT>MIC: 18.9%
[18]
  fT>MIC: 24.5%
[19]
  fT>MIC: 100%
Staphylococcus aureus [20]
  MIC: 2 µg/mL (≈ 3.74 µM)
[21]
  fT>MIC: 39.1%
[22]
  fT>MIC: 46.7%
Staphylococcus aureus [23]
  MIC: 0.5 µg/mL (≈ 0.935 µM)
[24]
  fT>MIC: 31.6%
Escherichia coli
  MIC: 0.06 µg/mL (≈ 0.112 µM)
[25]
  half-life: 31.7 min
Streptococcus pneumoniae [26]
  MIC: 1 µg/mL (≈ 1.87 µM)
Staphylococcus aureus [27]
  MIC: 1 µg/mL (≈ 1.87 µM)
Streptococcus pneumoniae [28]
  MIC: 0.5 µg/mL (≈ 0.935 µM)
[29]
  fT>MIC: 24.8%
Staphylococcus aureus [30]
  MIC: 0.5 µg/mL (≈ 0.935 µM)
